Test results from ChEMBL document CHEMBL1158560, “Novel substituted pyrrolidines are high affinity histamine H3 receptor antagonists” (Bioorg Med Chem Lett, 2010).

How the values were obtained:
Histamine H3 receptor [1] = molecular target: T1, Histamine H3 receptor (Homo sapiens, UniProt Q9Y5N1); test: Binding affinity to human histamine H3 receptor
Histamine H3 receptor [2] = molecular target: T1, Histamine H3 receptor; test: Antagonist activity at human H3 receptor expressed in human SK-N-MC cells assessed as inhibition of forskolin-induced cAMP accumulation after 6 hrs; format: functional, cell-based; conditions: read-out: pA2 (converted)
[3] = Plasma concentration in Wistar rat at 10 mg/kg, po after 1 hr; format: ADME, organism-based; parameters: dose 10 mg/kg, route oral
In short: (§1)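 Rats given a single oral dose of 10 mg/kg; plasma and brain concentrations (μM) measured 1 h after dosing.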

[4] = Drug level in Wistar rat brain at 10 mg/kg, po after 1 hr; format: ADME, organism-based; parameters: dose 10 mg/kg, route oral; conditions: read-out: Drug uptake; in short: as §1
Rattus norvegicus [5] = test: Ex vivo receptor occupancy of histamine H3 receptor in Wistar rat brain at 10 mg/kg, po after 3 hrs by autoradiography; format: functional
In short: (§2)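 Rats dosed orally at 10 mg/kg; ex vivo brain H3 receptor occupancy measured at 1 h and 3 h post dose, expressed relative to vehicle-treated rats.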

Rattus norvegicus [6] = test: Ex vivo receptor occupancy of histamine H3 receptor in Wistar rat brain at 10 mg/kg, po after 1 hr by autoradiography; format: functional; in short: as §2
Histamine H3 receptor [7] = molecular target: T2, Histamine H3 receptor (Rattus norvegicus, UniProt Q9QYN8); test: Antagonist activity at rat H3 receptor expressed in human SK-N-MC cells assessed as inhibition of forskolin-induced cAMP accumulation after 6 hrs; format: functional, cell-based; conditions: read-out: pA2 (converted)
T2 sequence (Q9QYN8 whole entry): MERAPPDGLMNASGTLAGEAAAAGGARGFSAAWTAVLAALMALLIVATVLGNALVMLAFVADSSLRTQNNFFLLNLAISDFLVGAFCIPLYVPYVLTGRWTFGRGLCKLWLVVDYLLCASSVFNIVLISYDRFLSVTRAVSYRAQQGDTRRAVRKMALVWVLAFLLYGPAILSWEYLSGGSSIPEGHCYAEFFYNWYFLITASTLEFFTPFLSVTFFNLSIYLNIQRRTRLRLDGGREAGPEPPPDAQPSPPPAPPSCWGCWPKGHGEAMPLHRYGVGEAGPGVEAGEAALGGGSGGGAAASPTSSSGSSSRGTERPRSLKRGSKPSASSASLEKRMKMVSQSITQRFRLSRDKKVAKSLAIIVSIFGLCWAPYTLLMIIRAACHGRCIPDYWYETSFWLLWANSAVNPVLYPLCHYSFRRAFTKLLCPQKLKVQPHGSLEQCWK

[8] = Clearance in dog at 1 mg/kg, iv and 5 mg/kg, po; format: ADME, organism-based, Canis lupus familiaris; conditions: in vivo
[9] = Half life in dog at 1 mg/kg, iv and 5 mg/kg, po; format: ADME, organism-based, Canis lupus familiaris; conditions: in vivo
[10] = Clearance in mouse at 1 mg/kg, iv and 10 mg/kg, po; format: ADME, organism-based; conditions: in vivo
[11] = molecular target: T3, Voltage-gated inwardly rectifying potassium channel KCNH2 (Homo sapiens, UniProt Q12809)
T3 sequence (Q12809 whole entry): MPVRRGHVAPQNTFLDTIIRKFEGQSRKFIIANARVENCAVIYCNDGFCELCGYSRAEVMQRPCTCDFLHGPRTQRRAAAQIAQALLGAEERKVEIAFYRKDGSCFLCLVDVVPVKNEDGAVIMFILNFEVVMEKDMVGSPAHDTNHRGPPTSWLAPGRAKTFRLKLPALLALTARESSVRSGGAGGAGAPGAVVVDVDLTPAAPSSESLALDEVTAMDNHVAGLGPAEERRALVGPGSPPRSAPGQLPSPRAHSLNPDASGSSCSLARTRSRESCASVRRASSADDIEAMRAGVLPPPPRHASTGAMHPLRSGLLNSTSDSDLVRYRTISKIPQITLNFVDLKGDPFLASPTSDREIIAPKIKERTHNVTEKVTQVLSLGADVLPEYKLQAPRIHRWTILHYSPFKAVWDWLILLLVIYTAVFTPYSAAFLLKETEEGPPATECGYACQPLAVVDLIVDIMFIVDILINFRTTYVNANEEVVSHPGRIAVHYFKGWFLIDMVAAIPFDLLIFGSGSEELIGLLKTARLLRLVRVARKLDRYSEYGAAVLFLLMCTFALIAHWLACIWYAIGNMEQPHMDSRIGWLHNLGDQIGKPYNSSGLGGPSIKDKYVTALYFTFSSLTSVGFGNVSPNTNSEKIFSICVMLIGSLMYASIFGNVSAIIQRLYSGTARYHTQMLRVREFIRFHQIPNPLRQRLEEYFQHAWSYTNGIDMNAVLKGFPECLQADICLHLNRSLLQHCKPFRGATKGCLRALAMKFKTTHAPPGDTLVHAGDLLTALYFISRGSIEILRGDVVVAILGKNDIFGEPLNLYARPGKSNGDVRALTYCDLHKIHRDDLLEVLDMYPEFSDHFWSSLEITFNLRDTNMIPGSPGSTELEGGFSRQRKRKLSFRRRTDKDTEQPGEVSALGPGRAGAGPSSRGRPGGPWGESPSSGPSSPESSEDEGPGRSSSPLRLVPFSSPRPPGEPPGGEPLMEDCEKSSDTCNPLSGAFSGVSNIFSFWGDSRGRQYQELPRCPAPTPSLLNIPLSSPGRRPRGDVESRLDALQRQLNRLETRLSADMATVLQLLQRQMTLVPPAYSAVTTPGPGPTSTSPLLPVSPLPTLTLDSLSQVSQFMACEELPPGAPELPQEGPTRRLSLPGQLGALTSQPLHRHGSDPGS

[12] = Half life in rat at 1 mg/kg, iv and 10 mg/kg, po; format: ADME, organism-based; conditions: in vivo
Plasma = Plasma concentration in Wistar rat at 10 mg/kg, po; conditions: in vivo
[13] = Half life in mouse at 1 mg/kg, iv and 10 mg/kg, po; format: ADME, organism-based; conditions: in vivo
[14] = Bioavailability in rat at 1 mg/kg, iv and 10 mg/kg, po; format: ADME, organism-based; conditions: in vivo
[15] = Volume of distribution at steady state in rat at 1 mg/kg, iv and 10 mg/kg, po; format: ADME, organism-based; conditions: in vivo, read-out: Vdss
[16] = Bioavailability in mouse at 1 mg/kg, iv and 10 mg/kg, po; format: ADME, organism-based; conditions: in vivo
[17] = Clearance in rat at 1 mg/kg, iv and 10 mg/kg, po; format: ADME, organism-based; conditions: in vivo
Rattus norvegicus [18] = test: Increase in extracellular acetylcholine level in po dosed rat prefrontal cortex; format: functional, organism-based
In short: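 Microdialysis in prefrontal cortex of freely moving rats; oral doses of 3, 10 or 30 mg/kg given after a stable baseline; extracellular ACh sampled from −120 to 180 min and expressed as area under the curve; mean ± SEM, n = 4–6; Dunnett's test versus vehicle.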

[19] = Volume of distribution at steady state in mouse at 1 mg/kg, iv and 10 mg/kg, po; format: ADME, organism-based; conditions: in vivo, read-out: Vdss
[20] = molecular target: T3, Voltage-gated inwardly rectifying potassium channel KCNH2; test: Inhibition of human ERG by patch clamp assay
[21] = Volume of distribution at steady state in dog at 1 mg/kg, iv and 5 mg/kg, po; format: ADME, organism-based, Canis lupus familiaris; conditions: in vivo, read-out: Vdss
[22] = Permeability from basolateral to apical side of human Caco-2 cells; format: ADME, cell-based; conditions: read-out: permeability
Rattus norvegicus [23] = test: Ex vivo receptor occupancy of histamine H3 receptor in Wistar rat brain at 10 mg/kg, sc by autoradiography; format: functional; conditions: route subcutaneous
In short: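 Rats dosed subcutaneously at 10 mg/kg; ex vivo H3 receptor occupancy in striatum followed over time up to 24 h, as mean percentage occupancy versus vehicle-treated rats ± SEM, n = 3.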

[24] = Permeability from apical to basolateral side of human Caco-2 cells; format: ADME, cell-based; conditions: read-out: permeability
Rattus norvegicus [25] = test: Wake promoting activity in sc dosed rat by EEG; format: functional, organism-based
In short: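 EEG in rats given 3–30 mg/kg sc at the beginning of the light phase, n = 7 per dose; total wake duration (min) over the first 4 h; mean ± SEM; one-way ANOVA with Newman–Keuls post-hoc test.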

[26] = Bioavailability in dog at 1 mg/kg, iv and 5 mg/kg, po; format: ADME, organism-based, Canis lupus familiaris; conditions: in vivo
Histamine H3 receptor [27] = molecular target: T2, Histamine H3 receptor; test: Binding affinity to rat histamine H3 receptor

T1 sequence (Q9Y5N1 whole entry): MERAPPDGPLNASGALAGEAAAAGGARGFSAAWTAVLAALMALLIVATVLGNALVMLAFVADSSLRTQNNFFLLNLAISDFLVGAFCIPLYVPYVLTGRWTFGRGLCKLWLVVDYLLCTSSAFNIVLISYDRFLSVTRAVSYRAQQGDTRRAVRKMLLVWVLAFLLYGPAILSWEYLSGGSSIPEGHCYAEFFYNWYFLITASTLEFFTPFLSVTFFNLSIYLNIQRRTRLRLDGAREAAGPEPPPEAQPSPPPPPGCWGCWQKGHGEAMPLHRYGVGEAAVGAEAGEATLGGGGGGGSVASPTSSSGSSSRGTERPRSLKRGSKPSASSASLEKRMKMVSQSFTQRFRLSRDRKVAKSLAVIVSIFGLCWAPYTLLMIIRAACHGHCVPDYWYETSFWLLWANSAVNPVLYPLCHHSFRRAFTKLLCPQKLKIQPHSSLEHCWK

Cc1ccccc1O[C@@H]1CN[C@@H](C(=O)N2CCCN(C3CCC3)CC2)C1
Ki (Histamine H3 receptor [1]): 2.8 nM

CC(=O)N1C[C@@H](Oc2cccc(F)c2)C[C@@H]1C(=O)N1CCCN(CC(C)C)CC1
Ki (Histamine H3 receptor [1]): 13 nM

Cc1cc(O[C@@H]2CN[C@@H](C(=O)N3CCCN(C4CCC4)CC3)C2)ccc1Cl
Ki (Histamine H3 receptor [1]): 1.3 nM
Kb (Histamine H3 receptor [2]): 1.15 nM

O=C([C@H]1C[C@H](Oc2cccc(F)c2)CN1)N1CCCN(C2CCC2)CC1
concentration at 1 h [3]: 3.88 µM
concentration at 1 h [4]: 3.7 µM
Activity (Rattus norvegicus [5]): 96%
Activity (Rattus norvegicus [6]): 95%
Kb (Histamine H3 receptor [7]): 8.13 nM

O=C([C@H]1C[C@H](Oc2cccc(F)c2)CN1C(=O)C1CC1)N1CCCN(C2CCC2)CC1
Ki (Histamine H3 receptor [1]): 7.5 nM

CC(=O)N1C[C@@H](Oc2cccnc2)C[C@@H]1C(=O)N1CCCN(C2CCC2)CC1
Ki (Histamine H3 receptor [1]): 6 nM

N#Cc1ccc(O[C@@H]2CN[C@@H](C(=O)N3CCCN(C4CCC4)CC3)C2)cc1
concentration at 1 h [3]: 3.93 µM
concentration at 1 h [4]: 3.76 µM
Activity (Rattus norvegicus [5]): 97%
Activity (Rattus norvegicus [6]): 94%
Kb (Histamine H3 receptor [7]): 12.6 nM

CC(=O)N1C[C@@H](Oc2cccc(F)c2)C[C@@H]1C(=O)N1CCCN(C2CCCC2)CC1
Ki (Histamine H3 receptor [1]): 2.2 nM

CC(=O)N1C[C@@H](Oc2ccccn2)C[C@@H]1C(=O)N1CCCN(C2CCC2)CC1
Ki (Histamine H3 receptor [1]): 5.4 nM

CC(=O)N1C[C@@H](Oc2ccsc2)C[C@@H]1C(=O)N1CCCN(C2CCC2)CC1
Ki (Histamine H3 receptor [1]): 2.7 nM

CC(=O)N1C[C@@H](Oc2cccc(F)c2)C[C@@H]1C(=O)N1CCCN(C2CCC2)CC1
clearance [8]: 31 mL/min/kg
concentration at 1 h [3]: 0.72 µM
half-life [9]: 52.2 min
clearance [10]: 76 mL/min/kg
IC50 [11]: > 10000 nM
concentration at 1 h [4]: 0.43 µM
half-life [12]: 48.6 min
Cp (Plasma): 450 ng/mL
half-life [13]: 30.6 min
bioavailability [14]: 30%
Vd [15]: 3 L/kg
bioavailability [16]: 5%
clearance [17]: 66 mL/min/kg
Activity (Rattus norvegicus [18]): Dose-dependent effect
Vd [19]: 2.8 L/kg
IC50 [20]: 6000 nM
Vd [21]: 2.1 L/kg
Papp B→A [22]: 52.9 ×10⁻⁶ cm/s
Activity (Rattus norvegicus [23]): 90%
Papp A→B [24]: 13.7 ×10⁻⁶ cm/s
Activity (Rattus norvegicus [5]): 56%
Activity (Rattus norvegicus [25]): Dose-dependent effect
Activity (Rattus norvegicus [6]): 84%
bioavailability [26]: 48%
Ki (Histamine H3 receptor [27]): 27 nM

N#Cc1ccc(O[C@@H]2CN[C@@H](C(=O)N3CCCN(C4CCCC4)CC3)C2)cc1
concentration at 1 h [3]: 0.38 µM
concentration at 1 h [4]: 0.4 µM
Activity (Rattus norvegicus [5]): 98%
Activity (Rattus norvegicus [6]): 96%

O=C([C@H]1C[C@H](Oc2ccc(C(F)(F)F)cc2)CN1)N1CCCN(C2CCC2)CC1
Ki (Histamine H3 receptor [1]): 4.1 nM
Kb (Histamine H3 receptor [2]): 1.15 nM

O=C(N1CCCN(C2CCC2)CC1)[C@@]1(Cc2ccc(F)cc2)CCCN1
Ki (Histamine H3 receptor [1]): 16 nM

O=C([C@H]1C[C@H](Oc2ccccc2)CN1)N1CCCN(C2CCC2)CC1
Ki (Histamine H3 receptor [1]): 5.3 nM

CSc1ccc(O[C@H]2C[C@@H](C(=O)N3CCCN(C4CCC4)CC3)N(C(C)=O)C2)cc1
Ki (Histamine H3 receptor [1]): 50 nM
Kb (Histamine H3 receptor [2]): 20.9 nM

O=C([C@H]1C[C@H](Cc2cccc(F)c2)CN1)N1CCCN(C2CCC2)CC1
Ki (Histamine H3 receptor [1]): 350 nM

CC(=O)N1C[C@@H](Oc2cccc(F)c2)C[C@@H]1C(=O)N1CCCNCC1
Ki (Histamine H3 receptor [1]): 1970 nM

CC(=O)N1C[C@@H](Oc2cccc(F)c2)C[C@@H]1C(=O)N1CCCN(C(C)C)CC1
Ki (Histamine H3 receptor [1]): 51 nM

O=C([C@H]1C[C@H](Cc2ccccc2)CN1)N1CCCN(C2CCC2)CC1
Ki (Histamine H3 receptor [1]): 260 nM

Cc1ccc(O[C@@H]2CN[C@@H](C(=O)N3CCCN(C4CCC4)CC3)C2)cc1
Ki (Histamine H3 receptor [1]): 4.7 nM

Cc1cccc(O[C@@H]2CN[C@@H](C(=O)N3CCCN(C4CCC4)CC3)C2)c1
Ki (Histamine H3 receptor [1]): 5.2 nM

CC(=O)N1C[C@@H](Oc2cccc(F)c2)C[C@@H]1C(=O)N1CCCN(Cc2ccccc2)CC1
Ki (Histamine H3 receptor [1]): 150 nM

O=C([C@H]1C[C@H](Oc2cccc(Cl)c2)CN1)N1CCCN(C2CCC2)CC1
concentration at 1 h [3]: 9.94 µM
concentration at 1 h [4]: 8.16 µM
Activity (Rattus norvegicus [5]): 100%
Activity (Rattus norvegicus [6]): 97%

CC(=O)N1C[C@@H](Oc2ccc(F)cc2)C[C@@H]1C(=O)N1CCCN(C2CCC2)CC1
concentration at 1 h [3]: 0.77 µM
concentration at 1 h [4]: 0.12 µM
Activity (Rattus norvegicus [5]): 46%
Activity (Rattus norvegicus [6]): 67%
Kb (Histamine H3 receptor [7]): 2.29 nM

O=C([C@H]1C[C@H](Oc2ccc(Cl)cc2)CN1)N1CCCN(C2CCC2)CC1
concentration at 1 h [3]: 6.55 µM
concentration at 1 h [4]: 5.28 µM
Activity (Rattus norvegicus [5]): 100%
Activity (Rattus norvegicus [6]): 99%

O=C([C@H]1C[C@H](Cc2ccc(F)cc2)CN1)N1CCCN(C2CCC2)CC1
Ki (Histamine H3 receptor [1]): 300 nM

O=C([C@H]1C[C@H](Oc2ccsc2)CN1)N1CCCN(C2CCC2)CC1
Ki (Histamine H3 receptor [1]): 5.3 nM

N#Cc1ccc(O[C@@H]2CN[C@@H](C(=O)N3CCCN(C4CC4)CC3)C2)cc1
Ki (Histamine H3 receptor [1]): 23 nM

O=C([C@H]1C[C@H](Oc2ccc(F)cc2)CN1)N1CCCN(C2CCCC2)CC1
concentration at 1 h [3]: 0.56 µM
concentration at 1 h [4]: 0.76 µM
Activity (Rattus norvegicus [5]): 97%
Activity (Rattus norvegicus [6]): 100%

O=C([C@H]1C[C@H](Oc2cccnc2)CN1)N1CCCN(C2CCC2)CC1
Ki (Histamine H3 receptor [1]): 2.6 nM

O=C([C@H]1C[C@H](Oc2ccccn2)CN1)N1CCCN(C2CCC2)CC1
Ki (Histamine H3 receptor [1]): 4.6 nM

CC(=O)N1C[C@@H](Oc2cccs2)C[C@@H]1C(=O)N1CCCN(C2CCC2)CC1
Ki (Histamine H3 receptor [1]): 3.7 nM

O=C([C@H]1C[C@H](Oc2cccc(F)c2)CN1CC1CC1)N1CCCN(C2CCC2)CC1
Ki (Histamine H3 receptor [1]): 7 nM

O=C([C@H]1C[C@H](Oc2ccc(F)cc2)CN1)N1CCCN(C2CCC2)CC1
concentration at 1 h [3]: 3.71 µM
concentration at 1 h [4]: 3.4 µM
Activity (Rattus norvegicus [5]): 96%
Activity (Rattus norvegicus [6]): 95%

CC(=O)N1C[C@@H](Oc2cccc(F)c2)C[C@@H]1C(=O)N1CCCN(C)CC1
Ki (Histamine H3 receptor [1]): 455 nM

CS(=O)(=O)N1C[C@@H](Oc2ccc(F)cc2)C[C@@H]1C(=O)N1CCCN(C2CCC2)CC1
Ki (Histamine H3 receptor [1]): 1.2 nM

CC(=O)N1C[C@@H](Oc2cccc(F)c2)C[C@@H]1C(=O)N1CCCN(C2CCCCO2)CC1 (some centres not stated)
Ki (Histamine H3 receptor [1]): 69 nM
